Source: ChEMBL document CHEMBL3045693, “Metabolism of diethofencarb (isopropyl 3,4-diethoxyphenylcarbamate) in rats: identification of metabolites in urine” (J Agric Food Chem, 2004)

Tests used:
Conditions in all cases: in vivo, 24 h
[1] = Drug excretion in Rattus norvegicus CD Sprague-Dawley (rat) urine assessed as N-(3-ethoxy-4-hydroxyphenyl)-2-hydroxyacetamide at 300 mg/5ml, po daily for 4 consecutive days measured within 1 day after final dose by NMR/MS analysis; format: ADME, organism-based
In short: (§1)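 Male CD (Sprague-Dawley) rats, 11 weeks old (n=4), housed individually in glass metabolism cages separating urine and feces. [phenyl-14C]-labelled compound given by gastric probe in corn oil at 300 mg/5 mL/kg daily for 4 days. Urine from the day after the last dose: aqueous layer hydrolysed with sulfatase (with β-glucuronidase activity) in 0.2 M acetate pH 5.0, 37 °C, 19 h. Ethyl acetate extraction, then HPLC/TLC purification and NMR/ESI-MS identification.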

[2] = Drug excretion in Rattus norvegicus CD Sprague-Dawley (rat) urine assessed as (4-acetamino-2-ethoxyphenoxy) acetic acid at 300 mg/5ml, po daily for 4 consecutive days measured within 1 day after final dose by NMR/MS analysis; format: ADME, organism-based; in short: as §1
[3] = Drug excretion in Rattus norvegicus CD Sprague-Dawley (rat) urine assessed as 2-{2-ethoxy-4-[(isopropoxycarbonyl)amino]- phenoxy}acetic acid at 300 mg/5ml, po daily for 4 consecutive days measured within 1 day after final dose by NMR/MS analysis; format: ADME, organism-based; in short: as §1
[4] = Drug excretion in Rattus norvegicus CD Sprague-Dawley (rat) urine assessed as 3-(3-ethoxy-4-hydroxyphenyl)-4-hydroxy-5-methyloxazolidin- 2-one at 300 mg/5ml, po daily for 4 consecutive days measured within 1 day after final dose by NMR/MS analysis; format: ADME, organism-based; in short: as §1
[5] = Drug excretion in Rattus norvegicus CD Sprague-Dawley (rat) urine assessed as 1-hydroxypropan-2-yl 3-ethoxy-4-hydroxycarbanilate at 300 mg/5ml, po daily for 4 consecutive days measured within 1 day after final dose by NMR/MS analysis; format: ADME, organism-based; in short: as §1
[6] = Drug excretion in Rattus norvegicus CD Sprague-Dawley (rat) urine assessed as N-(3-ethoxy-4-hydroxy-5-methylsulfinylphenyl) acetamide at 300 mg/5ml, po daily for 4 consecutive days measured within 1 day after final dose by NMR/MS analysis; format: ADME, organism-based; in short: as §1
[7] = Drug excretion in Rattus norvegicus CD Sprague-Dawley (rat) urine assessed as 2-acetamino- 3-[5-acetamino-3-ethoxy-2-hydroxyphenylthio]propionic acid at 300 mg/5ml, po daily for 4 consecutive days measured within 1 day after final dose by NMR/MS analysis; format: ADME, organism-based; in short: as §1
[8] = Drug excretion in Rattus norvegicus CD Sprague-Dawley (rat) urine assessed as N-(3-ethoxy-4- hydroxyphenyl)acetamide at 300 mg/5ml, po daily for 4 consecutive days measured within 1 day after final dose by NMR/MS analysis; format: ADME, organism-based; in short: as §1
[9] = Drug excretion in Rattus norvegicus CDSprague-Dawley (rat) urine assessed as isopropyl 3-ethoxy-4- hydroxy-5-(methylthio) carbanilate at 300 mg/5ml, po daily for 4 consecutive days measured within 1 day after final dose by NMR/MS analysis; format: ADME, organism-based, CD Sprague-Dawley; in short: as §1
[10] = Drug excretion in Rattus norvegicus CD Sprague-Dawley (rat) urine assessed as 2-acetamino-3-{4-ethoxy-3-hydroxy-2-[(isopropoxycarbonyl)amino]phenylthio}propionic acid at 300 mg/5ml, po daily for 4 consecutive days measured within 1 day after final dose by NMR/MS analysis; format: ADME, organism-based; in short: as §1
[11] = Drug excretion in Rattus norvegicus CD Sprague-Dawley (rat) urine assessed as 2-acetamino-3-{3-ethoxy-2-hydroxy-5-[(isopropoxycarbonyl) amino]phenylthio}propionic acid at 300 mg/5ml, po daily for 4 consecutive days measured within 1 day after final dose by NMR/MS analysis; format: ADME, organism-based; in short: as §1

Measured: Drug excretion

CCOc1ccc(NC(=O)OC(C)C)cc1OCC [DIETHENOFENCARB]
Active: [1] | [2] | [3] | [4] | [5] | [6] | [7] | [8] | [9] | [10] | [11]
